{"source": "ChEMBL document CHEMBL1147789", "about": "“The search for novel TRPV1-antagonists: from carboxamides to benzimidazoles and indazolones” (Bioorg Med Chem Lett, 2006)", "key": {"[1]": {"target": "T1, Transient receptor potential cation channel subfamily V member 1 (Homo sapiens, UniProt Q8NER1)", "T1 sequence (Q8NER1 whole entry)": "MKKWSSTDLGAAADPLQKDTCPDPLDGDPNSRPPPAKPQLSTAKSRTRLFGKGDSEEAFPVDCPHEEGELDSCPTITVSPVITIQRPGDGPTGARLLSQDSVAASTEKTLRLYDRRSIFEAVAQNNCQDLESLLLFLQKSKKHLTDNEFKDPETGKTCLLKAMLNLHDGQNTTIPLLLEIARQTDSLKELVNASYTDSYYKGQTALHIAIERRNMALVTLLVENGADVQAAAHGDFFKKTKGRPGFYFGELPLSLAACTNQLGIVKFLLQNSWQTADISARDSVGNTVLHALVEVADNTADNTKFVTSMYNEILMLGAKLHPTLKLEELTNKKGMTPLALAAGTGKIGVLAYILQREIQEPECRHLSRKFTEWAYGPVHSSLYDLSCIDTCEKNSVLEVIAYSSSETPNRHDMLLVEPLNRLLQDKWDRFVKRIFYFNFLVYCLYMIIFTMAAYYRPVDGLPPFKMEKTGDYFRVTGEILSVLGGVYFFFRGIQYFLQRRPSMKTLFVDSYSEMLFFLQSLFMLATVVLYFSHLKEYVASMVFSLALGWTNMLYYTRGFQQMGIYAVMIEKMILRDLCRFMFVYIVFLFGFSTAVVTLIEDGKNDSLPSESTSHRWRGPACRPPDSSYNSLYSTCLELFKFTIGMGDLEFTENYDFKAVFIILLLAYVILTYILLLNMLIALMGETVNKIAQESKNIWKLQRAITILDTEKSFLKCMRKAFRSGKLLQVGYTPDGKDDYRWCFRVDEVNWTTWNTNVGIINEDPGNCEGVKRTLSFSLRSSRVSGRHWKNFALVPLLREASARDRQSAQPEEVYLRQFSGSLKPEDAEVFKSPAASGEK", "assay": "Antagonist activity against capsaicin-induced intracellular calcium ion increase in CHO cells expressing human TRPV1 in FLIPR assay", "assay_type": "functional, cell-based"}, "[2]": {"target": "T1, Transient receptor potential cation channel subfamily V member 1", "assay": "Inhibition of acidic pH 5.5-stimulated current in CHO cells expressing human TRPV1 receptor by patch clamp", "assay_type": "functional, cell-based"}, "[3]": {"assay": "Systemic AUC in rat at 5 mg/kg, po", "assay_type": "ADME, organism-based", "design": "dose 5 mg/kg, route oral", "conditions": "in vivo", "outline": "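Oral dose of 5 mpk; AUC taken from systemic blood levels.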"}, "[4]": {"assay": "AUC in hepatic portal vein of rat at 5 mg/kg, po", "assay_type": "ADME, organism-based, Plasma", "design": "dose 5 mg/kg, route oral"}, "[5]": {"assay": "Half life in rat at 1 mg/kg, iv", "assay_type": "ADME, organism-based", "design": "dose 1 mg/kg, route intravenous", "conditions": "in vivo"}, "[6]": {"assay": "Volume of distribution in rat at 1 mg/kg, iv", "assay_type": "ADME, organism-based", "design": "dose 1 mg/kg, route intravenous", "conditions": "in vivo, read-out: Vdss"}, "[7]": {"target": "T2, Transient receptor potential cation channel subfamily V member 1 (Rattus norvegicus, UniProt O35433)", "T2 sequence (O35433 whole entry)": "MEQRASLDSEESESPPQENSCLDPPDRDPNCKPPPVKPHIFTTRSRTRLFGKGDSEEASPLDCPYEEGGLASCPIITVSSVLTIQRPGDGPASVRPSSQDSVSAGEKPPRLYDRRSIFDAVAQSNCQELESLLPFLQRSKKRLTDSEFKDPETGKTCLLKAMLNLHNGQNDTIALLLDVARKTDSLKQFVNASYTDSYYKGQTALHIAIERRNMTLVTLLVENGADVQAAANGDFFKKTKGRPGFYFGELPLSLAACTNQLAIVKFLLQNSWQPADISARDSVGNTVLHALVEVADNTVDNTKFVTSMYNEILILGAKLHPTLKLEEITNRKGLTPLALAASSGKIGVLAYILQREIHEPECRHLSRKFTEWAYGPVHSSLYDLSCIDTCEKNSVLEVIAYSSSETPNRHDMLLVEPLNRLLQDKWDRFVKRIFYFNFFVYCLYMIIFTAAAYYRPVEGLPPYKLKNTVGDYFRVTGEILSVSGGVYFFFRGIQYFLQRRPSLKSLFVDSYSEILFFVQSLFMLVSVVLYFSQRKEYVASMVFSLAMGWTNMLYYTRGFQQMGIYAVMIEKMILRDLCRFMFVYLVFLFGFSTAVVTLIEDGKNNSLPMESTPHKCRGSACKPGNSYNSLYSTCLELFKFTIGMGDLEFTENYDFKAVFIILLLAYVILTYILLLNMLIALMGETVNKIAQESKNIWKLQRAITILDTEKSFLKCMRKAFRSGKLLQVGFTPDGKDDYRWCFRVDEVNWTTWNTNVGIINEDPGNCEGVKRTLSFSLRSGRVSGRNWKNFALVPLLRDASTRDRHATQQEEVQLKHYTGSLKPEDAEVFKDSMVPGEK", "assay": "Activity against capsaicin-induced […] in CHO cells expressing rat TRPV1 assessed by patch clamp", "assay_type": "functional, cell-based", "outline": "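Whole-cell patch clamp on cells expressing rat TRPV1, stimulated with 500 nM capsaicin; IC50 for inhibition of the evoked response.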"}, "[8]": {"assay": "Clearance in rat at 1 mg/kg, iv", "assay_type": "ADME, organism-based", "design": "dose 1 mg/kg, route intravenous", "conditions": "in vivo"}, "[9]": {"target": "Transient receptor potential cation channel subfamily V member 1 (Rattus norvegicus) (UniProt O35433)", "sequence (O35433 whole entry)": "as above", "assay": "Decrease in carrageenan-induced thermal hyperalgesia in rat at 30 mg/kg, po", "assay_type": "functional, organism-based", "design": "dose 30 mg/kg; scale not given: the % may be the effect or the level left", "outline": "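Rats received 0.1 mL intraplantar carrageenan, or saline for the uninflamed group, in the right hind limb. Two hours later they were dosed orally at 30 mpk. After 1 h, thermal withdrawal was retested three times on each hind paw (Hargreaves). Saline response was set as 0% hyperalgesia and carrageenan response as 100%.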"}, "[10]": {"target": "T2, Transient receptor potential cation channel subfamily V member 1", "assay": "Activity at rat TRPV1 as inhibition of pH 5.5-induced currents in CHO cells"}, "[11]": {"target": "T1, Transient receptor potential cation channel subfamily V member 1", "assay": "Inhibition of acidic pH 5.5-stimulated current in CHO cells expressing human TRPV1 receptor at 100 nM by patch clamp", "assay_type": "functional, cell-based"}}}
{"smiles": "Cc1cccnc1-c1ccc2c(=O)n(-c3ccc(C(F)(F)F)cc3)[nH]c2c1", "values": [{"measurement": "IC50", "setting": "[1]", "result": 180, "unit": "nM"}]}
{"smiles": "CC(C)(C)c1ccc(C(=O)Nc2ccc(-c3ncccc3C(F)(F)F)cc2)cc1", "values": [{"measurement": "IC50", "setting": "[1]", "result": 470, "unit": "nM"}]}
{"smiles": "Fc1ccc(-c2nc3cc(-c4ncccc4C(F)(F)F)ccc3[nH]2)cc1", "values": [{"measurement": "IC50", "setting": "[1]", "result": 320, "unit": "nM"}]}
{"smiles": "O=C(Nc1ccc(-c2ncccc2C(F)(F)F)cc1)c1ccc(C(F)(F)F)cc1", "values": [{"measurement": "IC50", "setting": "[1]", "result": 24, "unit": "nM"}, {"measurement": "IC50", "setting": "[2]", "result": 33, "unit": "nM"}, {"measurement": "AUC", "setting": "[3]", "result": 0.04, "unit": "µM·h"}, {"measurement": "AUC", "setting": "[4]", "result": 0.08, "unit": "µM·h"}]}
{"smiles": "Cc1cccnc1-c1ccc2c(=O)n(-c3ccc(C(F)(F)F)cc3)[nH]c2n1", "values": [{"measurement": "IC50", "setting": "[1]", "result": 270, "unit": "nM"}]}
{"smiles": "Cc1ccc(C(=O)Nc2ccc(-c3ncccc3C(F)(F)F)cc2)cc1", "values": [{"measurement": "IC50", "setting": "[1]", "result": 1100, "unit": "nM"}]}
{"smiles": "O=c1c2ccc(-c3ncccc3C(F)(F)F)cc2[nH]n1-c1ccc(C(F)(F)F)cc1", "values": [{"measurement": "IC50", "setting": "[1]", "result": 35, "unit": "nM"}, {"measurement": "half-life", "setting": "[5]", "result": 3.6, "unit": "h"}, {"measurement": "Vd", "setting": "[6]", "result": 2, "unit": "L/kg"}, {"measurement": "IC50", "setting": "[7]", "result": 220, "unit": "nM"}, {"measurement": "IC50", "setting": "[2]", "result": 4, "unit": "nM"}, {"measurement": "clearance", "setting": "[8]", "result": 8, "unit": "mL/min/kg"}, {"measurement": "Activity", "setting": "[9]", "result": 50, "unit": "%"}, {"measurement": "IC50", "setting": "[10]", "result": 65, "unit": "nM"}, {"measurement": "AUC", "setting": "[3]", "result": 3, "unit": "µM·h"}, {"measurement": "AUC", "setting": "[4]", "result": 6.2, "unit": "µM·h"}]}
{"smiles": "O=c1c2cc(-c3ncccc3C(F)(F)F)ccc2[nH]n1-c1ccc(C(F)(F)F)cc1", "values": [{"measurement": "IC50", "setting": "[1]", "result": 370, "unit": "nM"}]}
{"smiles": "COc1ccccc1-c1ccc2c(=O)n(-c3ccc(C(F)(F)F)cc3)[nH]c2c1", "values": [{"measurement": "IC50", "setting": "[1]", "result": 170, "unit": "nM"}]}
{"smiles": "O=c1c2ccccc2[nH]n1-c1ccc(C(F)(F)F)cc1", "values": [{"measurement": "IC50", "setting": "[1]", "result": 340, "unit": "nM"}]}
{"smiles": "Cc1ccc(-c2nc3cc(-c4ncccc4C(F)(F)F)ccc3[nH]2)cc1", "values": [{"measurement": "IC50", "setting": "[1]", "result": 170, "unit": "nM"}]}
{"smiles": "FC(F)(F)c1ccc(-c2nc3cc(-c4ncccc4C(F)(F)F)ccc3[nH]2)cc1", "values": [{"measurement": "IC50", "setting": "[1]", "result": 22, "unit": "nM"}, {"measurement": "inhibition", "setting": "[11]", "result": 95, "unit": "%"}, {"measurement": "AUC", "setting": "[3]", "result": 1.25, "unit": "µM·h"}, {"measurement": "AUC", "setting": "[4]", "result": 1.48, "unit": "µM·h"}]}
{"smiles": "O=C(Nc1ccc(-c2ncccc2C(F)(F)F)cc1)c1ccccc1", "values": [{"measurement": "IC50", "setting": "[1]", "result": 2400, "unit": "nM"}]}
{"smiles": "O=C(Nc1ccc(-c2ccccn2)cc1)c1ccc(C(F)(F)F)cc1", "values": [{"measurement": "IC50", "setting": "[1]", "result": 1500, "unit": "nM"}]}
{"smiles": "CC(C)(C)c1ccc(-c2nc3cc(-c4ncccc4C(F)(F)F)ccc3[nH]2)cc1", "values": [{"measurement": "IC50", "setting": "[1]", "result": 224, "unit": "nM"}]}
{"smiles": "Oc1c2c(nn1-c1ccc(C(F)(F)F)cc1)NC(c1ncccc1C(F)(F)F)CC2", "note": "(stereo not drawn)", "values": [{"measurement": "IC50", "setting": "[1]", "result": 290, "unit": "nM"}]}
{"smiles": "Cc1cccnc1-c1ccc(NC(=O)c2ccc(C(F)(F)F)cc2)cc1", "values": [{"measurement": "IC50", "setting": "[1]", "result": 160, "unit": "nM"}]}
{"smiles": "Cc1cccnc1-c1ccc(NC(=O)c2cccc(C(F)(F)F)c2)cc1", "values": [{"measurement": "IC50", "setting": "[1]", "result": 640, "unit": "nM"}]}
